In paper PMC5553550 (Nature nanotechnology, 2017):

How the values were obtained:
[1] = test system: pSmad1/5; test: Western blot of Smad phosphorylation in C2C12 cells; assay type: cell-based, mouse
[2] = SAXS / cryo-TEM of self-assembly; assay type: physicochemical; details: cryo-TEM at 25 μM or SAXS
[3] = test system: BMP-2 signaling in C2C12 cells; test: BMP-2 induced ALP activity in C2C12 cells; assay type: cell-based, mouse; details: BMP-2 75 ng/mL, 3 days; for enhancement of BMP-2 induced ALP activity, in words: PA or monosaccharide 25 μM, n = 8
[4] = test system: BMP-4 signaling in C2C12 cells; test: BMP-4 induced ALP activity in C2C12 cells; assay type: cell-based, mouse; details: BMP-4 75 ng/mL, monosaccharide 1 25 μM, 3 days; n = 8
Outline: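 C2C12 cells were co-treated with BMP-4 (75 ng/mL) and either the glycopeptide amphiphile nanostructure or the free sulfated monosaccharide, each at 25 μM. Osteoblast differentiation was read out as alkaline phosphatase (ALP) activity. Results are reported as mean ± SEM with n = 8.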

[5] = test system: noggin; test: SPR binding to immobilized noggin; details: heparin 0.01-100 µM or PA 1 10-60 µM; HEPES buffer pH 7.6, 25 °C
[6] = test system: C2C12 cells; test: Mineralization assay; assay type: cell-based, mouse; details: BMP-2 100 ng/mL; heparin 0.62 μM (10 μg/mL) or PA 25 μM; 10 days
[7] = test system: noggin; details: C2C12 cells; ref [5],[41]; cited from earlier work
[8] = test system: BMP-2; details: known effect; ref [4],[5]; cited from earlier work

For c1ccc2c(-c3cnn4cc(-c5ccc(N6CCNCC6)cc5)cnc34)ccnc2c1 [LDN-193189], the “BMP-2 mediated Smad phosphorylation with LDN-193189” value ([1]; LDN-193189 0.5 μM, BMP-2 75 ng/mL, regardless of heparin or PA 1) was “impeded the BMP-2 mediated phosphorylation of Smads”.

In the case of CC(=O)N[C@H]1[C@H](OCCN=[N+]=[N-])O[C@H](COS(=O)(=O)O)[C@@H](OS(=O)(=O)O)[C@@H]1OS(=O)(=O)O [monosaccharide 1, 2-Azidoethyl 2-acetamido-3,4,6-tri-O-sulfo-2-deoxy-β-D-glycopyranoside], the “self-assembly / supramolecular structure” value [2] is reported as “absence of any significant supramolecular structure”, the “enhancement of BMP-2 induced ALP activity, in words” value [3] is reported as “found this not to be the case” and the “amplification of BMP-4 signaling (ALP activity)” value [4] is reported as “found this not to be the case”.

For Heparin, the “SPR binding to noggin” value [5] was “did not observe a strong binding to noggin”, the “enhancement of ALP expression vs BMP-2 alone, factor” value ([3]; normalized to DNA, dose response for heparin and HS) was 5 and the “enhancement of BMP-2 induced ALP activity, in words” value [3] was “more potent response than HS”. The “matrix mineralization of C2C12 cells” value [6] was “inhibited BMP-2 (100 ng/mL) dependent mineralization”, the “pSmad1/5 accumulation with BMP-2” value ([1]; BMP-2 75 ng/mL, 3 h, heparin 0.62 μM or PA 1 25 μM, n = 3) was “significantly higher relative to that with BMP-2 alone” and the “pSmad1/5 accumulation without BMP-2” value ([1]; heparin 0.62 μM or PA 1 25 μM, no BMP-2) was “did not enhance accumulation of pSmad proteins”. The “effect on noggin activity” value [7] was “binds and inhibits noggin activity, thereby rescuing BMP signaling and the subsequent ALP expression in C2C12 cells” and the “half-life of BMP-2” value [8] was “prolong the half-life of BMP-2”.
